From PubChem
S1P3 antagonist – antagonists of human S1P3 receptor; Q99500; CHO S1P3 NFAT-BLA reporter, FRET fluorescence, antagonist mode; inhibition, % at 4.98 µM; hit rate 0.27% among 170,000;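 active = inhibition above the plate cutoff, the mean inhibition of test wells on that plate plus 3 SD, cut at about 28% in these data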;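 also: cells challenged with S1P at its EC80 of 0.8 µM; blue over green emission ratio from cleaved BLA substrate after 4 h stimulation; 0% = S1P-stimulated wells and 100% = unstimulated DMSO-only wells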
Target sequence (Q99500 whole entry, looked up): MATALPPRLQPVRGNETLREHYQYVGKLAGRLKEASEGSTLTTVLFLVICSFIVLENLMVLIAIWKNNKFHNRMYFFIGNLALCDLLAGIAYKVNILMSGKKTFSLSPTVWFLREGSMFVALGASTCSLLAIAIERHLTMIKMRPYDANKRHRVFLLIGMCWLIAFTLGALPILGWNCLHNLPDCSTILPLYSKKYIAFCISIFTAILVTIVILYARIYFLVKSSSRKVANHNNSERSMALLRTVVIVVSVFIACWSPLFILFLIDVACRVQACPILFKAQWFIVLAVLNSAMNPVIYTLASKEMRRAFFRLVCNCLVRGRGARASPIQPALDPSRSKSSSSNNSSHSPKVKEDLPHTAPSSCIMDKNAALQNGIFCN
CR mimetic SO – caloric restriction mimetics inhibiting age-related superoxide in yeast; S. cerevisiae aged cells, superoxide DHE fluorescence; stronger effect = lower value; superoxide response (% of plate mean), % at 10 µM; hit rate 0.18% among 330,000; AID 2690;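 active = superoxide response under a set limit, about three screen SD below normal, cut at about 65% in these data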;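 also: yeast aged for seven days with compound at 30 °C before DHE staining; 100% = average MFI of all compound-treated wells on the plate with controls excluded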
T cell modulator – T cell immune modulation candidate. 2C CD8+ T cell-vesicle binding, flow cytometry; stronger effect = lower value. response (vesicle binding), % at 7 µM. hit rate 0.068% among 330,000. AID 2052;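 active = response, share of CD8 T cells binding vesicles, and their 90th percentile fluorescence all below set limits, cut at about 80% in these data, passing the limit was not always enough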;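 also: values below 100% mean blocked vesicle binding to the CD8+ T cells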
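Benchmarks: naked versus QL9-loaded vesicles / Assay system: purified 2C TCR transgenic mouse naive CD8+ T cells / Technique: high-throughput flow cytometry with anti-B7-1 and anti-CD8 staining / Timing: Cell–vesicle co-incubation 1.5 h at 37 °C, staining 20 min on ice / Read-out: percent CD8+ FL2 mean versus row control / Probe or stimulus: QL9-loaded Drosophila micro-vesicles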
CR mimetic CP – yeast aging superoxide inhibition, cherry pick confirmation; AID 434994; superoxide response (% of plate), % at 10 µM; hit rate 1% among 850; shares compounds with CR mimetic SO; S. cerevisiae aging, superoxide DHE fluorescence; stronger effect = lower value;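 active = superoxide signal below 65% of the plate average of sample wells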;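 also: cells aged with compound for 7 days at 30 degrees C before staining; 100% equals mean DHE fluorescence of all compound wells on the plate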
DHE counter – DHE fluorescence interference, counter-screen artifact; shares compounds with CR mimetic SO; S. cerevisiae BY4741, flow cytometry; stronger effect = lower value; fluorescence response, % at 10 µM; 850 tested, under 10 active; AID 435000;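 active = fluorescence response below 15%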;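 also: percent of the mean fluorescence averaged over all compound wells on the plate; lower means stronger quenching of DHE signal or ROS scavenging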
* = called active by the depositor; i = inactive; . = not tested or not shown. In the library only some 0.41% were active in any assay of this set; here they are far more common.

SMILES | S1P3 antagonist | CR mimetic SO | T cell modulator | CR mimetic CP | DHE counter
OC(CN1CCN(c2ccccn2)CC1)Cn1c2ccc(Cl)cc2c2cc(Cl)ccc21 (stereo not given) | . | 114.1 | 237.4 | . | .
Cc1cccc(C)c1NC(=O)COn1nnc2ccc(C(F)(F)F)cc21 | -16.8 | 118.0 | 341.4 | . | .
COc1ccc(NC(=O)CSc2nnc(-c3cccnc3)o2)c(OC)c1 | . | 101.9 | 313.5 | . | .
O=C(COc1ccc(Cl)cc1)Nc1cc(NC(=O)COc2ccc(Cl)cc2)cc(C(=O)O)c1 | . | 105.2 | 248.9 | . | .
Cc1cccc(NC(=O)Cn2ccn(-c3ccc4c(c3)OCCO4)c(=O)c2=O)c1 | . | 70.1 | 342.4 | . | .
COc1ccc(NC(=O)COC(=O)c2cc(S(=O)(=O)N3CCCC3)ccc2O)cc1 | . | 74.7 | 742.9 | . | .
CC(C)CN(CC(C)C)C(=O)CN1C(=O)NC2(CCCc3ccccc32)C1=O (stereo not given) | . | 113.4 | 303.8 | . | .
Cc1cc(NC(=O)c2ccc(S(=O)(=O)N(C)CC3CCCO3)cc2)no1 (stereo not given) | -23.6 | 91.1 | 215.3 | . | .
COc1ccc(C(=O)OCn2nnc3ccccc3c2=O)cc1OC | 26.9 | 117.1 | 332.1 | . | .
Cc1ccc(-c2nnc(Nc3cccc(O)c3)c3ccccc23)cc1S(=O)(=O)NCCO | . | 97.4 | 162.9 | . | .
O=C(Nc1ccccc1)c1ccc(Nc2c([N+](=O)[O-])cc([N+](=O)[O-])c3ccccc23)cc1 | 6.0 | 124.0 | 208.3 | . | .
O=C(Cc1ccc(Cl)cc1)N1CCC2(CC1)NCCc1[nH]cnc12 | . | 63.9* | 304.4 | 98.7 | 93.3
c1ccc(Cn2ncc3c(NCc4ccco4)ncnc32)cc1 | -1.7 | 92.8 | 269.6 | . | .
CCNC(=S)NNC(=O)c1csc2c1CCCC2 | . | 58.4* | 268.2 | 88.0 | 102.9
CN(CC(=O)Nc1cccc(F)c1)C(=O)c1cccnc1Sc1ccc(Cl)cc1 | . | 92.4 | 731.3 | . | .
O=C(COC(=O)c1cccc([N+](=O)[O-])c1)c1ccc2c(c1)OCO2 | . | 101.5 | 578.4 | . | .
CC(Oc1ccccc1)C(=O)Nc1nnc(S(=O)(=O)Nc2ccccc2)s1 (stereo not given) | . | 95.3 | 230.4 | . | .
CC(=O)O[C@]1(C(C)=O)CCC2C3CCC4=C/C(=N/OCC(=O)O)CC[C@]4(C)C3CC[C@@]21C (stereo not given in full) | . | 89.7 | 336.4 | . | .
COc1ccc(-c2sc3cc4c(cc3c2C#CCO)OCO4)cc1 | . | 63.0* | 350.0 | 103.0 | 92.4
CSCCC(NC(=O)C1CCC(C)CC1)C(=O)NCCN1CCOCC1 (stereo not given) | 10.0 | 58.0* | 198.0 | 97.6 | 97.3
CCOC(=O)c1c(C)nc2ccccc2c1-c1ccccc1 | -18.4 | 104.1 | 384.0 | . | .
O=C(CNC(=O)c1cccs1)c1ccc(Br)cc1 | . | 92.3 | 195.7 | . | .
O=C(c1cccnc1)N1CCCC(Nc2ccc(F)cc2)C1 (stereo not given) | . | 94.0 | 344.0 | . | .
COc1cc(C(=O)OCC(=O)NC(N)=O)cc(CN2C(=O)c3ccccc3C2=O)c1OC | . | 104.6 | 89.4 | . | .
CC(CCc1ccccc1)N1CCN(C)CC1 (stereo not given) | . | 107.2 | 232.4 | . | .
SMILES | S1P3 antagonist | CR mimetic SO | T cell modulator | CR mimetic CP | DHE counter
O=C(CNC(=O)N1CC(=O)Nc2ccccc21)NCc1ccccc1Cl | . | 116.7 | 407.2 | . | .
Cc1ccc(NS(=O)(=O)c2cc(C(=O)O)ccc2Cl)cc1 | . | 93.8 | 256.6 | . | .
CCOc1ccc(NC(=O)N2CCc3ccccc3C2)cc1 | . | 93.0 | 700.5 | . | .
O=C(Nc1ccc2nccnc2c1)Nc1ccccc1Cl | . | 77.2 | 234.5 | . | .
Cn1c2ccccc2c(=O)c2c(=O)n(C3CCCCC3)c(-c3cccs3)nc21 | . | 65.2* | 359.9 | 109.9 | 97.6
O=C(CN1CCC(NC(=O)Nc2ccc(F)cc2)CC1)Nc1ccccc1[N+](=O)[O-] | . | 121.8 | i | . | .
COc1ccccc1C(=O)COC(=O)CN1C(=O)c2ccccc2C1=O | . | 97.8 | 0.0 | . | .
O=C(COC(=O)C12CC3CC(CC(Cl)(C3)C1)C2)Nc1ccc2[nH]c(=O)[nH]c2c1 | . | 102.1 | 217.8 | . | .
COc1ccc(NC(=O)NNC(=O)COc2ccc([N+](=O)[O-])c(C)c2)cc1OC | . | 92.1 | 356.5 | . | .
COc1cc2[nH]c(=O)n(CCCCCC(=O)N3CCN(c4ccccc4)CC3)c(=O)c2cc1OC | . | 64.2* | 216.0 | 95.4 | 92.9
O=S1(=O)[C@H]2C[C@@H]3C=C[C@@]2(CN1Cc1ccc(F)cc1)O3 | . | 91.3 | 527.3 | . | .
O=C(Nc1nnc(-c2ccc(F)cc2)o1)c1ccc(S(=O)(=O)N2CCOCC2)cc1 | . | 98.0 | 143.8 | 104.5 | 111.7
CCOC(=O)c1c(C)nc2ccc(Cl)cc2c1-c1ccccc1 | -10.2 | 62.2* | 213.9 | 94.8 | 102.4
COc1ccccc1CCC(=O)N1CCN(S(=O)(=O)c2cc(C(F)(F)F)ccc2Cl)CC1 | . | 105.8 | 396.7 | . | .
COc1cc(S(C)=O)ccc1-c1nc2ncccc2[nH]1 (stereo not given) | . | 118.0 | 390.5 | . | .
C=CCNc1ncnc2c1cnn2-c1ccc(Cl)cc1 | -2.3 | 84.3 | 612.9 | . | .
CC(=O)Nc1ccc(NC(=O)COC(=O)c2cc(S(=O)(=O)N3CCCC3)ccc2O)cc1 | . | 61.9* | 334.0 | 104.2 | 100.8
CC(C)CC(NC(=O)C1CCC(C)CC1)C(=O)NCCN1CCOCC1 (stereo not given) | . | 109.1 | 987.8 | . | .
CCN(CC)c1ccc(NC(=O)CCN2C(=O)c3ccccc3S2(=O)=O)c(C)c1 | . | 92.6 | 222.8 | . | .
CCn1c(=O)c(=O)n(CC)c2cc(S(=O)(=O)Nc3cc(C)ccc3C)ccc21 | . | 88.2 | 506.7 | . | .
Cc1ccc(-c2nnc(Nc3ccc(CC(N)=O)cc3)c3ccccc23)cc1S(N)(=O)=O | . | 84.2 | 199.3 | 99.4 | 97.0
Cc1ccc(CC(=O)CCc2ccccc2)cc1 | . | 96.6 | 519.3 | . | .
Cc1ccc2cc(NC(=O)Cc3ccccc3)ccc2n1 | 10.3 | 63.1* | 575.4 | 104.1 | 103.7
CC(=O)Nc1ccc(NS(=O)(=O)c2ccc(-c3csc(C)n3)s2)cc1 | 0.9 | 97.8 | 448.9 | . | .
CC(C)Cn1c2ccccc2c2cc(C(=O)O)ccc21 | . | 120.9 | 684.0 | 110.5 | 91.1
SMILES | S1P3 antagonist | CR mimetic SO | T cell modulator | CR mimetic CP | DHE counter
OC(CN1CCCCC1)Cn1c2ccc(Cl)cc2c2cc(Cl)ccc21 (stereo not given) | . | 45.1* | 40.8 | 95.5 | 93.1
O=S(=O)(c1ccccc1)N(CC(O)Cn1c2ccccc2c2ccccc21)c1ccccc1 (stereo not given) | . | 92.7 | 157.8 | . | .
CC(=O)OC1(C(C)=O)CCC2C3CC4OC45CC(O)CCC5(C)C3CCC21C (stereo not given) | . | . | . | 120.7 | 115.5
CCOC(=O)c1ccc(NC(=O)C2CC(O)CN2S(=O)(=O)c2ccc(C)cc2)cc1 (stereo not given) | . | 93.6 | 657.6 | . | .
O=c1c2sc(-c3ccccc3)cc2nc2n1CCCCC2 | 0.4 | 100.9 | 246.0 | . | .
CC(C)=CCN1CCN(Cc2cn(C(C)C)c3ccccc23)CC1CCO (stereo not given) | . | 100.1 | 292.1 | . | .
